From ChEMBL document CHEMBL1121917, “Structure--activity relationships in a broad-spectrum anthelmintic series. Acid chloride phenylhydrazones. 1. Aryl substitutions and chloride variations” (1981)

Legend:
Canis familiaris [1] = species on record: Canis familiaris; assay: Percent reduction in Uncinaria eggs per gram, after treatment with 200 mg/dog dose of compound in a single treatment; assay type: functional, Canis lupus familiaris, Egg
Procedure, shortened: (§1)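 Dogs naturally infected with Toxascaris leonina were experimentally infected with mixed Ancylostoma caninum and Uncinaria stenocephala larvae. Finely ground compound was given orally in gelatin capsules. Three egg count determinations were made before and three after treatment in each experiment.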

Canis familiaris [2] = species on record: Canis familiaris; assay: Percent reduction in Uncinaria eggs per gram, after treatment with 250 mg/dog dose of compound in a single treatment; assay type: functional, Canis lupus familiaris, Egg
Canis familiaris [3] = species on record: Canis familiaris; assay: Percent reduction in Uncinaria eggs per gram, after treatment with 275 mg/dog dose of compound in a single treatment; assay type: functional, Canis lupus familiaris, Egg
Canis familiaris [4] = species on record: Canis familiaris; assay: Percent reduction in Ancylostoma eggs per gram, after treatment with 200 mg/dog dose of compound in a single treatment; assay type: functional, Canis lupus familiaris, Egg
Procedure, shortened: (§2)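 Dogs naturally infected with Toxascaris leonina were experimentally infected with mixed Ancylostoma caninum and Uncinaria stenocephala larvae. Finely ground compound was given orally in gelatin capsules. Fecal egg counts were taken three times before and three times after treatment, and activity was taken as the fall in egg counts.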

Canis familiaris [5] = species on record: Canis familiaris; assay: Percent reduction in Ancylostoma eggs per gram, after treatment with 250 mg/dog dose of compound in a single treatment; assay type: functional, Canis lupus familiaris, Egg; procedure, shortened: as §2
Canis familiaris [6] = species on record: Canis familiaris; assay: Percent reduction in Ancylostoma eggs per gram, after treatment with 275 mg/dog dose of compound in a single treatment; assay type: functional, Canis lupus familiaris, Egg; procedure, shortened: as §2
Canis familiaris [7] = species on record: Canis familiaris; assay: Percent reduction in Toxascaris eggs per gram, after treatment with 200 mg/dog dose of compound in a single treatment; assay type: functional, Canis lupus familiaris, Egg; procedure, shortened: as §1
Canis familiaris [8] = species on record: Canis familiaris; assay: Percent reduction in Trichuris eggs per gram, after treatment with 200 mg/dog dose of compound in a single treatment; assay type: functional, Canis lupus familiaris, Egg
Mus musculus [9] = species on record: Mus musculus; assay: Percent clearance of Nematospiroides dubius from mouse oral treatment of 0.25 mg/mouse/day of compound; assay type: functional
Procedure, shortened: (§3)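 Mice naturally carrying Syphacia obvelata were experimentally infected with Nematospiroides dubius and Hymenolepis nana, then grouped after a 2-week prepatency. Finely ground compound was suspended in aqueous 0.10% carboxymethylcellulose, 0.04% polysorbate 80 and 0.0042% polyparaben, and 0.1 mL was given orally by cannula once daily for 4 days to five mice. Necropsy followed 2 days later, scoring presence or absence of each parasite. Control clearance was subtracted from the treated clearance.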

Mus musculus [10] = species on record: Mus musculus; assay: Percent clearance of Syphacaia obvelata from mouse after oral treatment of 0.25 mg/mouse/day of compound; assay type: functional; procedure, shortened: as §3
Ovis aries [11] = assay: Percent reduction in Trichostrongylus eggs per gram, after treatment with 200 mg/kg dose of compound in sheep perorally; assay type: functional, Egg; details: route oral
Ovis aries [12] = assay: Percent reduction in Trichostrongylus eggs per gram, after treatment with 300 mg/kg dose of compound in sheep perorally; assay type: functional, Egg; details: route oral
Ovis aries [13] = assay: Percent reduction in Trichostrongylus eggs per gram, after treatment with 400 mg/kg dose of compound in sheep perorally; assay type: functional, Egg; details: route oral
Ovis aries [14] = assay: Percent reduction in Trichuris eggs per gram, after treatment with 100 mg/kg dose of compound in sheep perorally; assay type: functional, Egg; details: route oral
Ovis aries [15] = assay: Percent reduction in Trichuris eggs per gram, after treatment with 150 mg/kg dose of compound in sheep perorally; assay type: functional, Egg; details: route oral
Ovis aries [16] = assay: Percent reduction in Trichuris eggs per gram, after treatment with 200 mg/kg dose of compound in sheep perorally; assay type: functional, Egg; details: route oral
Ovis aries [17] = assay: Percent reduction in Trichuris eggs per gram, after treatment with 300 mg/kg dose of compound in sheep perorally; assay type: functional, Egg; details: route oral
Ovis aries [18] = assay: Percent reduction in Trichuris eggs per gram, after treatment with 400 mg/kg dose of compound in sheep perorally; assay type: functional, Egg; details: route oral
Ovis aries [19] = assay: Percent reduction in Haemonchus eggs per gram, after treatment with 100 mg/kg dose of compound in sheep perorally; assay type: functional, Egg; details: route oral
Procedure, shortened: (§4)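 Naturally parasitized lambs received compound orally, either as the aqueous suspension by stomach tube or as finely ground powder in gelatin capsules by balling gun. Activity was judged by the clinical test method, as a significant decrease in posttreatment helminth egg counts.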

Ovis aries [20] = assay: Percent reduction in Haemonchus eggs per gram, after treatment with 150 mg/kg dose of compound in sheep perorally; assay type: functional, Egg; details: route oral; procedure, shortened: as §4
Ovis aries [21] = assay: Percent reduction in Haemonchus eggs per gram, after treatment with 200 mg/kg dose of compound in sheep perorally; assay type: functional, Egg; details: route oral
Procedure, shortened: (§5)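 Naturally parasitized lambs were dosed orally at the stated mg/kg. Dosing was either as a suspension of finely ground compound by stomach tube, or as ground compound weighed into gelatin capsules and given by balling gun. Activity was scored by the clinical test method: the decrease in posttreatment helminth eggs per gram.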

Ovis aries [22] = assay: Percent reduction in Haemonchus eggs per gram, after treatment with 300 mg/kg dose of compound in sheep perorally; assay type: functional, Egg; details: route oral; procedure, shortened: as §5
Ovis aries [23] = assay: Percent reduction in Nematodirus eggs per gram, after treatment with 300 mg/kg dose of compound in sheep perorally; assay type: functional, Egg; details: route oral; procedure, shortened: as §5
Ovis aries [24] = assay: Percent reduction in Nematodirus eggs per gram, after treatment with 400 mg/kg dose of compound in sheep perorally; assay type: functional, Egg; details: route oral; procedure, shortened: as §5
Ovis aries [25] = assay: Percent reduction in Oesophagostomum eggs per gram, after treatment with 100 mg/kg dose of compound in sheep perorally; assay type: functional, Egg; details: route oral; procedure, shortened: as §5
Ovis aries [26] = assay: Percent reduction in Oesophagostomum eggs per gram, after treatment with 150 mg/kg dose of compound in sheep perorally; assay type: functional, Egg; details: route oral; procedure, shortened: as §5
Ovis aries [27] = assay: Percent reduction in Oesophagostomum eggs per gram, after treatment with 200 mg/kg dose of compound in sheep perorally; assay type: functional, Egg; details: route oral; procedure, shortened: as §5
Ovis aries [28] = assay: Percent reduction in Strongyloides eggs per gram, after treatment with 200 mg/kg dose of compound in sheep perorally; assay type: functional, Egg; details: route oral
Procedure, shortened: (§6)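 Naturally parasitized lambs, dosed orally either with a suspension by stomach tube or with finely ground compound in gelatin capsules by balling gun. Activity was scored by the clinical test method, meaning a significant fall in helminth egg counts after treatment.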

Ovis aries [29] = assay: Percent reduction in Haemonchus eggs per gram, after treatment with 400 mg/kg dose of compound in sheep perorally; assay type: functional, Egg; details: route oral; procedure, shortened: as §5
Ovis aries [30] = assay: Percent reduction in Moniezia eggs per gram, after treatment with 150 mg/kg dose of compound in sheep perorally; assay type: functional, Egg; details: route oral; procedure, shortened: as §5
Ovis aries [31] = assay: Percent reduction in Strongyloides eggs per gram, after treatment with 300 mg/kg dose of compound in sheep perorally; assay type: functional, Egg; details: route oral; procedure, shortened: as §6
Ovis aries [32] = assay: Percent reduction in Strongyloides eggs per gram, after treatment with 400 mg/kg dose of compound in sheep perorally; assay type: functional, Egg; details: route oral; procedure, shortened: as §6
Ovis aries [33] = assay: Percent reduction in Ostertagia eggs per gram, after treatment with 400 mg/kg dose of compound in sheep perorally; assay type: functional, Egg; details: route oral; procedure, shortened: as §6
Ovis aries [34] = assay: Percent reduction in Trichostrongylus eggs per gram, after treatment with 100 mg/kg dose of compound in sheep perorally; assay type: functional, Egg; details: route oral
Procedure, shortened: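 Lambs naturally parasitized with helminths. Finely ground compound was given orally, either as an aqueous suspension by stomach tube or weighed into gelatin capsules given by balling gun. Activity was assessed by the clinical test method: the reduction in helminth egg counts after treatment.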

Ovis aries [35] = assay: Percent reduction in Nematodirus eggs per gram, after treatment with 100 mg/kg dose of compound in sheep perorally; assay type: functional, Egg; details: route oral; procedure, shortened: as §5
Ovis aries [36] = assay: Percent reduction in Nematodirus eggs per gram, after treatment with 150 mg/kg dose of compound in sheep perorally; assay type: functional, Egg; details: route oral; procedure, shortened: as §5
Ovis aries [37] = assay: Percent reduction in Nematodirus eggs per gram, after treatment with 200 mg/kg dose of compound in sheep perorally; assay type: functional, Egg; details: route oral; procedure, shortened: as §5
Ovis aries [38] = assay: Percent reduction in Ostertagia eggs per gram, after treatment with 100 mg/kg dose of compound in sheep perorally; assay type: functional, Egg; details: route oral; procedure, shortened: as §5
Ovis aries [39] = assay: Percent reduction in Ostertagia eggs per gram, after treatment with 150 mg/kg dose of compound in sheep perorally; assay type: functional, Egg; details: route oral; procedure, shortened: as §5
Ovis aries [40] = assay: Percent reduction in Ostertagia eggs per gram, after treatment with 200 mg/kg dose of compound in sheep perorally; assay type: functional, Egg; details: route oral; procedure, shortened: as §6
Ovis aries [41] = assay: Percent reduction in Ostertagia eggs per gram, after treatment with 300 mg/kg dose of compound in sheep perorally; assay type: functional, Egg; details: route oral; procedure, shortened: as §6
Ovis aries [42] = assay: Percent reduction in Cooperia eggs per gram, after treatment with 100 mg/kg dose of compound in sheep perorally; assay type: functional, Egg; details: route oral; procedure, shortened: as §4
Ovis aries [43] = assay: Percent reduction in Strongyloides eggs per gram, after treatment with 100 mg/kg dose of compound in sheep perorally; assay type: functional, Egg; details: route oral; procedure, shortened: as §6
Ovis aries [44] = assay: Percent reduction in Strongyloides eggs per gram, after treatment with 150 mg/kg dose of compound in sheep perorally; assay type: functional, Egg; details: route oral; procedure, shortened: as §6
Ovis aries [45] = assay: Percent reduction in Trichostrongylus eggs per gram, after treatment with 150 mg/kg dose of compound in sheep perorally; assay type: functional, Egg; details: route oral
Ovis aries [46] = assay: Percent reduction in Oesophagostomum eggs per gram, after treatment with 300 mg/kg dose of compound in sheep perorally; assay type: functional, Egg; details: route oral; procedure, shortened: as §5

Cc1ccc(/C(Cl)=N/Nc2ccccc2)cc1
Reduction (Canis familiaris [1]): 100% | Reduction (Canis familiaris [2]): 100% | Reduction (Canis familiaris [3]): 99.8% | Reduction (Canis familiaris [4]): 100% | Reduction (Canis familiaris [5]): 100% | Reduction (Canis familiaris [6]): 100% | Reduction (Canis familiaris [7]): 100% | Reduction (Canis familiaris [8]): 100% | Parasite_Clearance (Mus musculus [9]): 20% | Parasite_Clearance (Mus musculus [10]): 100% | Reduction (Ovis aries [11]): 100% | Reduction (Ovis aries [12]): 100% | Reduction (Ovis aries [13]): 100% | Reduction (Ovis aries [14]): 29% | Reduction (Ovis aries [15]): 25% | Reduction (Ovis aries [16]): 0% | Reduction (Ovis aries [17]): 0% | Reduction (Ovis aries [18]): 0% | Reduction (Ovis aries [19]): 84% | Reduction (Ovis aries [20]): 100% | Reduction (Ovis aries [21]): 100% | Reduction (Ovis aries [22]): 100% | Reduction (Ovis aries [23]): 100% | Reduction (Ovis aries [24]): 100% | Reduction (Ovis aries [25]): 100% | Reduction (Ovis aries [26]): 79% | Reduction (Ovis aries [27]): 100% | Reduction (Ovis aries [28]): 37% | Reduction (Ovis aries [29]): 100% | Reduction (Ovis aries [30]): 100% | Reduction (Ovis aries [31]): 100% | Reduction (Ovis aries [32]): 100% | Reduction (Ovis aries [33]): 100% | Reduction (Ovis aries [34]): 73% | Reduction (Ovis aries [35]): 100% | Reduction (Ovis aries [36]): 100% | Reduction (Ovis aries [37]): 100% | Reduction (Ovis aries [38]): 96% | Reduction (Ovis aries [39]): 100% | Reduction (Ovis aries [40]): 100% | Reduction (Ovis aries [41]): 100% | Reduction (Ovis aries [42]): 100% | Reduction (Ovis aries [43]): 99% | Reduction (Ovis aries [44]): 100% | Reduction (Ovis aries [45]): 98% | Reduction (Ovis aries [46]): 100%
